The experiment concerns Primary human hepatocytes, TRAIL cytotoxicity, ATPlite, 24 h. The experiment in a line: TRAIL plus compound toxicity in normal liver cells, confirmation, cytotoxicity control for TRAIL sensitizer project, cell-based, primary human hepatocytes, ATPlite luminescence, 24 h (AID 1746). The settings on record: for cytotoxicity with TRAIL: at 5 µM (top of the series); for cytotoxicity: stronger effect = higher value. Summed up: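 System: primary human hepatocytes at 30–40% confluence. Also added: TRAIL at 1000 ng/mL final, added after compound pretreatment. Doses: compound at final amounts from 1.25 to 5 µM. Schedule: 4 h compound then 24 h TRAIL, 37 °C. Signal: ATP-based luminescence with ATPlite reagent.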

Setting [1] is: compound alone without TRAIL, at 5 µM.
Where [2] appears, read: measured here: TRAIL alone reference, dose or concentration not given here.

Consider `CCSc1nc(-c2ccccc2)nc(C(Cl)Cl)n1`, for which the cytotoxicity with TRAIL was 73%. The cytotoxicity under setting [1] came out at 47%. The cytotoxicity under setting [2] came out at 0%.

Regarding `CSc1nc(-c2ccccc2)nc(C(Cl)Cl)n1`, the cytotoxicity with TRAIL is 68%. In addition, under setting [1], the cytotoxicity was 22%. Also, under setting [2], the cytotoxicity is 0%.

Consider `CSc1nc(-c2ccc(C)cc2)nc(C(Cl)Cl)n1`, for which the cytotoxicity with TRAIL was 67%. Also, the cytotoxicity under setting [1] is 9%. Further, the cytotoxicity under setting [2] turned out to be 0%.
